Assay results: ChEMBL document CHEMBL4706620, “Design, synthesis, biological activity evaluation of 3-(4-phenyl-1H-imidazol-2-yl)-1H-pyrazole derivatives as potent JAK 2/3 and aurora A/B kinases multi-targeted inhibitors” (Eur J Med Chem, 2021)
pIC50: −log10 of the molar value.

What was measured:
Homo sapiens [1] = species on record: Homo sapiens; experiment: Selectivity for JAK3 (unknown origin) over Aurora B (unknown origin)
Homo sapiens [2] = species on record: Homo sapiens; experiment: Selectivity for JAK3 (unknown origin) over Aurora A (unknown origin)
[3] = target: T1, Tyrosine-protein kinase JAK3 (Homo sapiens, UniProt P52333); experiment: Inhibition of JAK3 (unknown origin) incubated for 40 mins in presence of ATP by Kinase-glo luminescence assay
T1 sequence (P52333 whole entry): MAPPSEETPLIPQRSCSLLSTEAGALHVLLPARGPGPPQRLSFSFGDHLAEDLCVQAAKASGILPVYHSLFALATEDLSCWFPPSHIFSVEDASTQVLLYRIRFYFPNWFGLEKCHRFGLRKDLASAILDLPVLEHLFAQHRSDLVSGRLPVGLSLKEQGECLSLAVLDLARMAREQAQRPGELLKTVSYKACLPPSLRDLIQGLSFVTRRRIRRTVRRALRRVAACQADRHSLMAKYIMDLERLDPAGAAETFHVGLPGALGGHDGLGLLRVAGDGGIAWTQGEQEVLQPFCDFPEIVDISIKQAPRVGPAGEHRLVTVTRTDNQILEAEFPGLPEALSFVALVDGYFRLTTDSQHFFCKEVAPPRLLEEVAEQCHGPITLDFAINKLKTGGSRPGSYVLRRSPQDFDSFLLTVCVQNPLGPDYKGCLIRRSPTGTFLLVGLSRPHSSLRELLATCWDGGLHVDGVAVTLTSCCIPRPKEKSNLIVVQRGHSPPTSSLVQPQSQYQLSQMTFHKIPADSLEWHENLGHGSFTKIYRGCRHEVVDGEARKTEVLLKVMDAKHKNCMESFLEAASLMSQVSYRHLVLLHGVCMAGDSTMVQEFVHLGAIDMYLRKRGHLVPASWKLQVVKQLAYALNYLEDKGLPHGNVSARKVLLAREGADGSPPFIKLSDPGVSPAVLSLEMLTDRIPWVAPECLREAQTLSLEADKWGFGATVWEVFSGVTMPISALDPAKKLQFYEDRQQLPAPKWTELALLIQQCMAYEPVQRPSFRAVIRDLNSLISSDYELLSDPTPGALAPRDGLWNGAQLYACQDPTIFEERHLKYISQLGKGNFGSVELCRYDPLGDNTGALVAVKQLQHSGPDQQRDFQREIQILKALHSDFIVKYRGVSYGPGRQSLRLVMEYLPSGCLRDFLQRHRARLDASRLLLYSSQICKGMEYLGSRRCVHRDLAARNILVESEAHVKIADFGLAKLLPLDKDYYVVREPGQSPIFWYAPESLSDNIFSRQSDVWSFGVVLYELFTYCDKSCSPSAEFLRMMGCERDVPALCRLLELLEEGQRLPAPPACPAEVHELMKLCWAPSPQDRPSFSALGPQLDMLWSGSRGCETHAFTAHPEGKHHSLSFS

Homo sapiens [4] = species on record: Homo sapiens; experiment: Selectivity for JAK2 (unknown origin) over Aurora A (unknown origin)
Aurora kinase A = target: T2, Aurora kinase A (Homo sapiens, UniProt O14965); experiment: Inhibition of Aurora A (unknown origin) incubated for 40 mins in presence of ATP by Kinase-glo luminescence assay
T2 sequence (O14965 whole entry): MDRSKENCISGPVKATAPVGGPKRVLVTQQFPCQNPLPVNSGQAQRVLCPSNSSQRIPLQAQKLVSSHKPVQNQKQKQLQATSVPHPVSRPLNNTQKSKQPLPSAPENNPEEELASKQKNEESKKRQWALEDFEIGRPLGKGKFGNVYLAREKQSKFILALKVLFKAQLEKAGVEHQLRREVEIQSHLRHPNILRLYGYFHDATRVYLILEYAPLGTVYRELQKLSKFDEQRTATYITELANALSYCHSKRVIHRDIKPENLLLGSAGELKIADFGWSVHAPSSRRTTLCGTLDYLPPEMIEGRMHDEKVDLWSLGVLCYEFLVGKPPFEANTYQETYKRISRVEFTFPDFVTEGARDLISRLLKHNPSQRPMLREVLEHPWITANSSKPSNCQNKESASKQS

K562 [5] = experiment: Antiproliferative activity against human K562 cells assessed as reduction in cell growth measured after 72 hrs by CCK8 assay; type: functional, cell-based; settings: K562, 72 h
HCT-116 [6] = experiment: Antiproliferative activity against human HCT116 cells assessed as reduction in cell growth measured after 72 hrs by CCK8 assay; type: functional, cell-based; settings: HCT-116, 72 h
Homo sapiens [7] = species on record: Homo sapiens; experiment: Selectivity for JAK2 (unknown origin) over Aurora B (unknown origin)
[8] = target: Tyrosine-protein kinase JAK2 (Homo sapiens, UniProt O60674); experiment: Inhibition of JAK2 (unknown origin) incubated for 40 mins in presence of ATP by Kinase-glo luminescence assay
HCT-116 [9] = experiment: Cell cycle arrest in human HCT116 cells assessed as accumulation of diploid cells at G1 phase at 10 uM incubated for 48 hrs by propidium iodide staining based flow cytometric analysis (reference value: 77.62 %); type: functional
K562 [10] = experiment: Cell cycle arrest in human K562 cells assessed as accumulation of diploid cells at G2 phase at 10 uM incubated for 48 hrs by propidium iodide staining based flow cytometric analysis (reference value: 7.73 %); type: functional
Aurora kinase B = Aurora kinase B (Homo sapiens, UniProt Q96GD4); experiment: Inhibition of Aurora B (unknown origin) incubated for 40 mins in presence of ATP by Kinase-glo luminescence assay
How it was run: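 Kinase reaction at 30 °C for 40 min in 40 mM Tris pH 7.4, 10 mM MgCl2, 0.1 mg/ml BSA, 1 mM DTT, 10 µM ATP, kinase plus substrate; compounds added from 10% DMSO dilutions (1% DMSO final). Remaining ATP measured by Kinase-Glo Plus luminescence; IC50 from nonlinear regression, normalized dose-response fit.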

HCT-116 [11] = experiment: Cell cycle arrest in human HCT116 cells assessed as accumulation of diploid cells at G2 phase at 10 uM incubated for 48 hrs by propidium iodide staining based flow cytometric analysis (reference value: 10.46 %); type: functional
HCT-116 [12] = experiment: Cell cycle arrest in human HCT116 cells assessed as accumulation of diploid cells at S phase at 10 uM incubated for 48 hrs by propidium iodide staining based flow cytometric analysis (reference value: 11.92 %); type: functional
HCT-116 [13] = experiment: Cell cycle arrest in human HCT116 cells assessed as accumulation at […] phase at 10 uM incubated for 48 hrs by propidium iodide staining based flow cytometric analysis (reference value: 2.01 %); type: functional
K562 [14] = experiment: Cell cycle arrest in human K562 cells assessed as accumulation of diploid cells at S phase at 10 uM incubated for 48 hrs by propidium iodide staining based flow cytometric analysis (reference value: 35.94 %); type: functional

Chain of Aurora kinase B (Q96GD4 whole entry): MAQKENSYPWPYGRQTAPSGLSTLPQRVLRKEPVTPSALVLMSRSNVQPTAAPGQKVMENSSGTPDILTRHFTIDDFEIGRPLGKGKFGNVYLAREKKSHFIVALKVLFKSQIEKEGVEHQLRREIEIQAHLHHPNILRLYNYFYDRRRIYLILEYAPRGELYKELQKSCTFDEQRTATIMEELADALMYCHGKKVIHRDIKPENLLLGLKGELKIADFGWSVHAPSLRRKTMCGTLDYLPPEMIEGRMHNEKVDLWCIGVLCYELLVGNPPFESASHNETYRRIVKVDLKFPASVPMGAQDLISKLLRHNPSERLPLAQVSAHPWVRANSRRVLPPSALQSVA
Chain of Tyrosine-protein kinase JAK2 (O60674 whole entry): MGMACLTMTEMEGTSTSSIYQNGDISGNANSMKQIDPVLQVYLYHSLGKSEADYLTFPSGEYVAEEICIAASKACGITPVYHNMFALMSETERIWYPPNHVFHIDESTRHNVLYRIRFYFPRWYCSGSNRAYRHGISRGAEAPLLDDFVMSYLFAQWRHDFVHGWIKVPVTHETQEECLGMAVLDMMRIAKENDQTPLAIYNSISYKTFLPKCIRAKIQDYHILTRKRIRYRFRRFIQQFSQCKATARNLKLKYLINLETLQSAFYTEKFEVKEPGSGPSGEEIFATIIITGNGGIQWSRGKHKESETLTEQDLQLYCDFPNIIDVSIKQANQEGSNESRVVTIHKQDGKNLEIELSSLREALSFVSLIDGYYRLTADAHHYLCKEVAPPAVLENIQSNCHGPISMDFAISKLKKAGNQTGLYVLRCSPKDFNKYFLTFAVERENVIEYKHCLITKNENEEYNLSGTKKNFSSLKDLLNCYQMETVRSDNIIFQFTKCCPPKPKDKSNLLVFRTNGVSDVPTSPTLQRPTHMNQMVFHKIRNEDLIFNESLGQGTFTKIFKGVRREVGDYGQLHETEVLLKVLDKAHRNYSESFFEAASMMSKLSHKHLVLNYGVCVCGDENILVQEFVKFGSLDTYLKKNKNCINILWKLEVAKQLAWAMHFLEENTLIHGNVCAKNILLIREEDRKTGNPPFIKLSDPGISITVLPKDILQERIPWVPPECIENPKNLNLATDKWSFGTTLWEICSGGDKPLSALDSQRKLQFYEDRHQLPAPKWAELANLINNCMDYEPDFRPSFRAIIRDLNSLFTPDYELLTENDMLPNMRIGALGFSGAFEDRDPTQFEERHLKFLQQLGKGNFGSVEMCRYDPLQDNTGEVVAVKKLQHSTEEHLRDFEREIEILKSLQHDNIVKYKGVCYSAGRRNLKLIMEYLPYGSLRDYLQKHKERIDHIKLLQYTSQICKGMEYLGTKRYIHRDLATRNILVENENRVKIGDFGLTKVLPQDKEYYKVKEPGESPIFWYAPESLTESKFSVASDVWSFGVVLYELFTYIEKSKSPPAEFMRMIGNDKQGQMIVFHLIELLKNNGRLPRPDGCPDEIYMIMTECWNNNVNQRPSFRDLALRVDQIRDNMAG

Compound | pIC50 [3] | pIC50 (Aurora kinase A) | pIC50 (K562 [5]) | pIC50 (HCT-116 [6]) | pIC50 [8] | pIC50 (Aurora kinase B) | also measured
O=C(Nc1c[nH]nc1-c1nc(-c2ccc(CN3CCOCC3)cc2)c[nH]1)c1ccccc1 |  |  | < 5.00 | < 5.00 |  |  | 
O=C(Nc1c[nH]nc1-c1nc(-c2ccc(CN3CCCCC3)cc2)c[nH]1)c1ccc(Cl)cc1 |  | 5.69 | < 5.00 | 5.80 |  |  | 
O=C(Nc1c[nH]nc1-c1nc2ccc(CN3CCOCC3)cc2[nH]1)NC1CC1 [AT-9283] |  |  |  |  |  | 7.21 | Activity (HCT-116 [9]): 66.56%; Activity (K562 [10]): 14.99%; Activity (HCT-116 [11]): 25.19%; Activity (HCT-116 [12]): 8.24%; Activity (HCT-116 [13]): 1.98%; Activity (K562 [14]): 32.31%
Cc1nc(Cl)cc(Nc2c[nH]nc2-c2nc(-c3ccc(CN4CCOCC4)cc3)c[nH]2)n1 | 7.64 | 6.84 | 5.00 | < 5.00 | 8.10 |  | 
COc1ccc(C(=O)Nc2c[nH]nc2-c2nc(-c3ccc(CN4CCCCC4)cc3)c[nH]2)cc1 |  | 5.82 | < 5.00 | < 5.00 |  |  | 

The next lines start with results.

pIC50 [3] | pIC50 (Aurora kinase A) | pIC50 (K562 [5]) | pIC50 (HCT-116 [6]) | pIC50 [8] | pIC50 (Aurora kinase B) | Compound | also measured
7.89 | 5.95 | 5.60 | < 5.00 | 7.80 |  | O=C(Nc1c[nH]nc1-c1nc(-c2ccc(CN3CCCCC3)cc2)c[nH]1)c1cccc(Cl)c1 | Selectivity ratio (Homo sapiens [1]): 20; Selectivity ratio (Homo sapiens [2]): 20; Selectivity ratio (Homo sapiens [4]): 20; Selectivity ratio (Homo sapiens [7]): 20
7.62 | 6.44 | 5.25 | < 5.00 | 7.85 | < 6.00 | COc1ccc(C(=O)Nc2c[nH]nc2-c2nc(-c3ccc(CN4CCOCC4)cc3)c[nH]2)cc1 | Selectivity ratio (Homo sapiens [1]): 20; Selectivity ratio (Homo sapiens [2]): 20; Selectivity ratio (Homo sapiens [4]): 20; Selectivity ratio (Homo sapiens [7]): 20
 | 6.33 | 5.36 | 5.28 | 5.93 | 6.19 | O=C(Nc1c[nH]nc1-c1nc(-c2ccc(CN3CCOCC3)cc2)c[nH]1)c1ccc([N+](=O)[O-])cc1 | 
7.19 | 5.60 | 5.58 | < 5.00 |  |  | O=C(Nc1c[nH]nc1-c1nc(-c2ccc(CN3CCOCC3)cc2)c[nH]1)c1ccc(Cl)cc1 | 
 |  | 5.01 | 4.79 |  |  | CSc1nc(Cl)c(C)c(Nc2c[nH]nc2-c2ncc(-c3ccc(OCCCN4CCOCC4)cc3)[nH]2)n1 | 
